Assay results from ChEMBL document CHEMBL1135505, “Synthesis and pharmacology of benzoxazines as highly selective antagonists at M(4) muscarinic receptors” (J Med Chem, 2002).

Key:
Format in all cases: cell-based
[1] = molecular target: T1, Muscarinic acetylcholine receptor M5 (Homo sapiens, UniProt P08912); assay: Inhibition of [3H]NMS binding to human muscarinic acetylcholine receptor M5 in transfected CHO cells.
T1 sequence (P08912 whole entry): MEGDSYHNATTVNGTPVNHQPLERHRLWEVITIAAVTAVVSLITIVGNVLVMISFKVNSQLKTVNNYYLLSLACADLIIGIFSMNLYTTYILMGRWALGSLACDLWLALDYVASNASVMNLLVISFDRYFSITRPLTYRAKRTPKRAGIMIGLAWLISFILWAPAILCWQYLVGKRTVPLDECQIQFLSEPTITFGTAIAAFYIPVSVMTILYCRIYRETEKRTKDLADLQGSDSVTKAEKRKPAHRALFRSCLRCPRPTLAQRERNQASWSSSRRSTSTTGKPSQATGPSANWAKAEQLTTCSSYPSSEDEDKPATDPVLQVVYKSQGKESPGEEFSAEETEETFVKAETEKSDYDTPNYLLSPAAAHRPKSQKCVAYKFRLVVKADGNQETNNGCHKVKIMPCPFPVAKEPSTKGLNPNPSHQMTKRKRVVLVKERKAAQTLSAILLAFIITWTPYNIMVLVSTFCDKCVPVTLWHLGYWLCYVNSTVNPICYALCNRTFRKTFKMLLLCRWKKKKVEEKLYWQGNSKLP
Procedure, shortened: (§1)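 Membranes from CHO-K1 cells expressing one human muscarinic subtype, harvested at 70-90% confluency. Incubated in 10 mM Na+/K+ PO4 pH 7.4 with 0.1 nM [3H]NMS and test compound for 120 min at 25 °C; atropine defined nonspecific binding. Filtration and scintillation counting. IC50 by logit fit, Ki by Cheng–Prusoff with KD (nM) M1 1.28, M2 0.85, M3 0.94, M4 3.10, M5 0.79. At least three tests, geometric mean.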

[2] = molecular target: Muscarinic acetylcholine receptor M3 (Homo sapiens, UniProt P20309); assay: Inhibition of [3H]NMS binding to human muscarinic acetylcholine receptor M3 in transfected CHO cells.; procedure, shortened: as §1
[3] = molecular target: T2, Muscarinic acetylcholine receptor M4 (Homo sapiens, UniProt P08173); assay: Inhibition of [3H]NMS binding to human muscarinic acetylcholine receptor M4 in transfected CHO cells.; procedure, shortened: as §1
T2 sequence (P08173 whole entry): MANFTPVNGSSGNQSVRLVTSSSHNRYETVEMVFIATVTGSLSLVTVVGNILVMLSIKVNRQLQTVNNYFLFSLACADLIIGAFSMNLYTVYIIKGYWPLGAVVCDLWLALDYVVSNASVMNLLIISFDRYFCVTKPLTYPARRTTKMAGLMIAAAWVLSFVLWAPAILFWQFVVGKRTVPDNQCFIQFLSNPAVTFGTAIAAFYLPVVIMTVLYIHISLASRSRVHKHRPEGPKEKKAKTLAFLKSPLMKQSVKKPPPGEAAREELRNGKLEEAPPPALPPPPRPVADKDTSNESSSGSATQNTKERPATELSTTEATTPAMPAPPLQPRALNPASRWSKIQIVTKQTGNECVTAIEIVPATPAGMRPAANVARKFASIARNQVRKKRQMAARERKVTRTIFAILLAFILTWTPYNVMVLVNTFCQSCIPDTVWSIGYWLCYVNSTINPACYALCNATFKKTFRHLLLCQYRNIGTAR

[4] = molecular target: T3, Muscarinic acetylcholine receptor M2 (Homo sapiens, UniProt P08172); assay: Inhibition of [3H]-NMS binding to human muscarinic acetylcholine receptor M2 in transfected CHO cells.; procedure, shortened: as §1
T3 sequence (P08172 whole entry): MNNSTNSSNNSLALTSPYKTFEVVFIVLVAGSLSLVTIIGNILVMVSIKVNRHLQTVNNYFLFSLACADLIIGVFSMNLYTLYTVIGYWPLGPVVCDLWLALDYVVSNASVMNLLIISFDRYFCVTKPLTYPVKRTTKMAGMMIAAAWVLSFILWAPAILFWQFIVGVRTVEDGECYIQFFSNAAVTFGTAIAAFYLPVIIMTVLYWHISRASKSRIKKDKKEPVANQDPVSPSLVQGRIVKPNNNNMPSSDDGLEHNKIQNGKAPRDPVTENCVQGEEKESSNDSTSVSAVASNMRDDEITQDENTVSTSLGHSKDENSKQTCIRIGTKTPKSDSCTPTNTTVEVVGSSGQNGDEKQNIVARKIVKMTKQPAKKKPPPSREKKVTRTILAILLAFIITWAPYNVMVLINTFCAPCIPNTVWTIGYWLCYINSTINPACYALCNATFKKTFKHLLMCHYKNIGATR

[5] = molecular target: T4, Muscarinic acetylcholine receptor M1 (Homo sapiens, UniProt P11229); assay: Inhibition of [3H]NMS binding to human muscarinic acetylcholine receptor M1 in transfected CHO cells.; procedure, shortened: as §1
T4 sequence (P11229 whole entry): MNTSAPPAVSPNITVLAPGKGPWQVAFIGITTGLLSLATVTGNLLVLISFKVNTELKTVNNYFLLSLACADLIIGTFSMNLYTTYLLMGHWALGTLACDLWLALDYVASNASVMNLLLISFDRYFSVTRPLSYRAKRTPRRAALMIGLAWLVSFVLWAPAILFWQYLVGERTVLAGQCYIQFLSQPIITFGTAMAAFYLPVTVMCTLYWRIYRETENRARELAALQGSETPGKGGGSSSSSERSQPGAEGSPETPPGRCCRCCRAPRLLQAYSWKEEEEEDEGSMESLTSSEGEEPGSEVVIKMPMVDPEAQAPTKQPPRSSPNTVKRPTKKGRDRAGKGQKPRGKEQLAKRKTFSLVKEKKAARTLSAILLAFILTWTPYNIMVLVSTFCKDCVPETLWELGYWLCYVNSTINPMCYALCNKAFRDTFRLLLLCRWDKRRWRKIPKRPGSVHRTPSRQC

Chain of Muscarinic acetylcholine receptor M3 (P20309 whole entry): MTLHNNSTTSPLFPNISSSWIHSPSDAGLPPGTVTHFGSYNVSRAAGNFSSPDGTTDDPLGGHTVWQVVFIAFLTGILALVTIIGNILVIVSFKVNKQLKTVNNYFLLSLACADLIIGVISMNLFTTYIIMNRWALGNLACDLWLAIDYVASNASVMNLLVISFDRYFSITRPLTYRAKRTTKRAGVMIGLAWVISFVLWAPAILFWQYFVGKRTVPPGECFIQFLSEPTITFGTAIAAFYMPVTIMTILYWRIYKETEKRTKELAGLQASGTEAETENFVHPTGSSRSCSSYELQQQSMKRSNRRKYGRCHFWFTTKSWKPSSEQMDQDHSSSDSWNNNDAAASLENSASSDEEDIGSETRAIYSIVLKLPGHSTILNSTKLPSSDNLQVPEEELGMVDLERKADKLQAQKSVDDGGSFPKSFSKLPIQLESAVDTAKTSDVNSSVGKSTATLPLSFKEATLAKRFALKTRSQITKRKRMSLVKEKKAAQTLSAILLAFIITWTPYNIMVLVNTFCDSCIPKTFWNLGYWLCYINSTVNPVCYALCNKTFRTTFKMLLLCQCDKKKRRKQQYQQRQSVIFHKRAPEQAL

| SMILES | Ki [1] [nM] | Ki [2] [nM] | Ki [3] [nM] | Ki [4] [nM] | Ki [5] [nM] |
| --- | --- | --- | --- | --- | --- |
| CCCCCc1[nH]c2ccc3c(c2c1C(=O)OCC)CN1CCc2cc(OC)ccc2C1O3 (stereo not given) | 5370 | 457 | 11 | 7240 | 20400 |
| C=CCOC(=O)c1c(C)n(Cc2ccc(OC)cc2)c2ccc3c(c12)CN1CCc2cc(OC)ccc2C1O3 (stereo not given) | 501 | 676 | 72.4 | 240 | 200 |
| COc1ccc2c(c1)CCN1Cc3c(ccc4[nH]c(C)c(C(=O)OCc5ccccc5)c34)OC21 (stereo not given) | 1120 | 1380 | 72.4 | 1350 | 1170 |
| CCCc1[nH]c2ccc3c(c2c1C(=O)OCC)CN1CCc2cc(SC)ccc2C1O3 (stereo not given) | 2400 | 100 | 1 | 1450 | 871 |
| COc1ccc2c(c1)CCN1Cc3c(ccc4[nH]c(C)c(-c5nc(C)no5)c34)OC21 (stereo not given) | 6170 | 3090 | 61.7 | 2190 | 7590 |
| COc1ccc2c(c1)CCN1Cc3c(ccc4[nH]c(C)c(Cc5ccccc5)c34)OC21 (stereo not given) | 1120 | 2040 | 1350 | 5370 | 2510 |
| CCOC(=O)c1c(C)[nH]c2ccc3c(c12)CN1CCc2cc(SC)ccc2C1O3 (stereo not given) | 1950 | 229 | 7.08 | 2190 | 1780 |
| CCOC(=O)c1c(CC)[nH]c2ccc3c(c12)CN1CCc2cc(OC)ccc2C1O3 (stereo not given) | 3090 | 91.2 | 3.98 | 1350 | 2190 |
| CCCCCCc1[nH]c2ccc3c(c2c1C(=O)OCC)CN1CCc2cc(OC)ccc2C1O3 (stereo not given) | > 28200 | 282 | 14.1 | 4570 | 3090 |
| CCOC(=O)c1c(C)[nH]c2ccc3c(c12)CN1CCc2cccc(Cl)c2C1O3 (stereo not given) | 4790 | 5130 | 1950 | 2450 | > 4370 |
| CCOC(=O)c1c(C)[nH]c2ccc3c(c12)CN1CCc2cc(Cl)ccc2C1O3 (stereo not given) | 5370 | 2750 | 363 | 3240 | 5130 |
| COC(=O)c1c(C)n(C)c2ccc3c(c12)CN1CCc2cc(OC)ccc2C1O3 (stereo not given) | 3630 | 398 | 191 | 417 | 1170 |
| CCOC(=O)c1c(CC)n(C)c2ccc3c(c12)CN1CCc2cc(OC)ccc2C1O3 (stereo not given) | 3090 | 219 | 3.02 | 708 | 1510 |
| CCOC(=O)c1c(CC)n(Cc2ccccc2)c2ccc3c(c12)CN1CCc2cc(OC)ccc2C1O3 (stereo not given) | 479 | 50.1 | 97.7 | 372 | 363 |
| CCCc1c(C(=O)OCC)c2c3c(ccc2n1C)OC1c2ccc(OC)cc2CCN1C3 (stereo not given) | 3390 | 70.8 | 2 | 513 | 1320 |
| CCN(C)C(=O)c1c(C)[nH]c2ccc3c(c12)CN1CCc2cc(OC)ccc2C1O3 (stereo not given) | 19500 | 15500 | 9770 | 4070 | 21900 |
| CCCCOC(=O)c1c(C)[nH]c2ccc3c(c12)CN1CCc2cc(OC)ccc2C1O3 (stereo not given) | 2510 | 1020 | 67.6 | 2340 | 1320 |
| CCOC(=O)c1c(C)n(C)c2ccc3c(c12)CN1CCc2cc(OC)ccc2C1O3 (stereo not given) | 3720 | 912 | 15.1 | 513 | 2000 |
| CCOC(=O)c1c(C)n(CC)c2ccc3c(c12)CN1CCc2cc(OC)ccc2C1O3 (stereo not given) | 2510 | 263 | 110 | 219 | 1320 |
| CCOC(=O)c1c(C)[nH]c2ccc3c(c12)CN1CCc2cc(O)ccc2C1O3 (stereo not given) | > 28200 | 25700 | > 12300 | > 26900 | > 21900 |
| CCCc1c(C(=O)OCC)c2c3c(ccc2n1C)OC1c2ccc(SC)cc2CCN1C3 (stereo not given) | 1700 | 229 | 2 | 3800 | 3310 |
| CCCCc1[nH]c2ccc3c(c2c1C(=O)OCC)CN1CCc2cc(SC)ccc2C1O3 (stereo not given) | 1480 | 339 | 3.02 | 2190 | 871 |
| CCCc1[nH]c2ccc3c(c2c1C(=O)OCC)CN1CCc2cc(OC)ccc2C1O3 (stereo not given) | 2240 | 70.8 | 2 | 1070 | 2040 |
| CCCCc1[nH]c2ccc3c(c2c1C(=O)OCC)CN1CCc2cc(OC)ccc2C1O3 (stereo not given) | 11200 | 151 | 1 | 339 | 13200 |
| C=CCOC(=O)c1c(C)[nH]c2ccc3c(c12)CN1CCc2cc(OC)ccc2C1O3 (stereo not given) | 2240 | 407 | 15.1 | 1070 | 1320 |
| CCOC(=O)c1c(C)[nH]c2ccc3c(c12)CN1CCc2cc(OC)ccc2C1O3 (stereo not given) | 3390 | 257 | 7.08 | 537 | 1320 |
